Active and inactive are the calls of the source.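 How the source made its calls, unless noted: active means fluorescence slope after compound addition differing from the mean of all screened samples at 99.7% confidence, in either direction; inactive means the rest.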
How the values were obtained:
[1] = inhibitors of TNFa-induced NFkB p65 translocation, primary screen, imaging, HUVEC, MLSMR starter and 10KST1 sets (AID 438;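 active means inhibition above 20% together with a positive visual image hit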;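 further: compound added about 3h40 before a 20 min TNFalpha stimulation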;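 on inhibition: signal is the nuclear over cytoplasmic p65 intensity ratio per well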); conditions: HUVEC TNFa-induced p65 nuclear translocation; cell count: measured here: nuclei count (cytotoxicity indicator), at 2.08 µM; inhibition: at 2 µM, stronger effect = higher value, 0% TNFa-plus-vehicle, 100% no-TNFa wells
[2] = endothelial E-selectin expression blockers – imaging, HUVEC, immunofluorescence, MLSMR starter and 10KST1 sets, primary screen (AID 487;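 active means visually confirmed hit in the image check and inhibition above 20%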;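 on inhibition: signal is fraction of cell area covered by stained E-selectin grains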;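 on nuclei count: 100% = median nuclei count of all wells on the same plate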); conditions: HUVEC TNFalpha-induced E-selectin immunofluorescence imaging, at 2 µM; inhibition: stronger effect = higher value; nuclei count: measured here: cell number, toxicity
[3] = Primary imaging screen for DUSP6 inhibitors that restore phospho-Erk in transfected HeLa cells, chemical complementation (AID 609;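 active means compounds giving at least 50% inhibition in the cell-based MKP-3 phosphatase rescue imaging test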;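 on inhibition: phospho-Erk level distribution per well compared with pooled transfected vehicle control wells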); conditions: HeLa MKP-3 transfected, phospho-Erk imaging KS statistic, at 10 µM, cells stimulated with TPA for 15 min
[4] = molecular target: Dual specificity protein phosphatase 6 (Homo sapiens) (UniProt Q16828); assay: as above; conditions: HeLa MKP-3 transfected, phospho-Erk imaging KS statistic; at 10 µM; stronger effect = higher value; cells stimulated with TPA for 15 min
Sequence of Dual specificity protein phosphatase 6 (Homo sapiens) (Q16828 whole entry, looked up): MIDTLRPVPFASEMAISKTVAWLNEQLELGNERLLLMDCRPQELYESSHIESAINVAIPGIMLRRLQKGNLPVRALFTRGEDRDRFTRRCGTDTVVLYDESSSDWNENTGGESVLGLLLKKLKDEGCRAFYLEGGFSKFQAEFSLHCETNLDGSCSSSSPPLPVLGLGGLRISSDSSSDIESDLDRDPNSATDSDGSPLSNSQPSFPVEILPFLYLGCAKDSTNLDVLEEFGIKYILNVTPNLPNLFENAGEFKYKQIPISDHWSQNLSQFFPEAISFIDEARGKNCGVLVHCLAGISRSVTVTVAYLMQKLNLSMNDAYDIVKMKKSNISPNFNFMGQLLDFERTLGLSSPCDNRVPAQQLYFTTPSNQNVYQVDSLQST

[5] = molecular target: Voltage-gated potassium channel subunit beta-2 (Rattus norvegicus) (UniProt P62483); assay: inhibitors of rat Kvbeta2 reductase activity – biochemical, NADPH fluorescence, primary screen (AID 622;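 active means fluorescence slope higher than the sample average by over 3 SD, cut at about -0.22 in these data, passing the limit was not always enough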;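 further: slope of raw intensity against log time taken from 70 to 1610 s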); conditions: recombinant KvBeta, 4-cyanobenzaldehyde reduction, at 10 µM, stronger effect = higher value
Sequence of Voltage-gated potassium channel subunit beta-2 (Rattus norvegicus) (P62483 whole entry, looked up): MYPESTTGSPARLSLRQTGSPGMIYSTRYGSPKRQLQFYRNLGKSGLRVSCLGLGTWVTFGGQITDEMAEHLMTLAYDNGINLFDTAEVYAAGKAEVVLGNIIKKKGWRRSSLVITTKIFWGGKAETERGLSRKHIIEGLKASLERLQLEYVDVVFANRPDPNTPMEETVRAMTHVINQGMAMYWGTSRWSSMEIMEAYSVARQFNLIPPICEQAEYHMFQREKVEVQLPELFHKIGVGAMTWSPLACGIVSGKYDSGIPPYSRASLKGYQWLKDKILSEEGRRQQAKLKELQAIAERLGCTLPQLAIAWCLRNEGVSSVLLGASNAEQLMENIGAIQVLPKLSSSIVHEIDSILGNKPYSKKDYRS

[6] = molecular target: Voltage-gated potassium channel subunit beta-2 (Rattus norvegicus) (UniProt P62483); assay: enhancers of rat Kvbeta2 NADPH turnover – biochemical, NADPH fluorescence, primary screen (AID 623;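 active means NADPH fluorescence slope more negative than the mean of all samples by about 3 SD, 99.7% confidence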;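 further: fluorescence intensity change per second fitted from 20 to 320 s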); conditions: Recombinant KvBeta, NADPH fluorescence decrease slope, 10 min; at 10 µM; stronger effect = lower value
[7] = molecular target: Alpha-2C adrenergic receptor (Homo sapiens) (UniProt P18825); assay: compounds altering alpha2C-coupled GIRK flux – cell-based, HEK293 alpha2C/GIRK1/2, thallium flux, primary screen (AID 624); conditions: thallium flux BTC fluorescence, at 10 µM, actives lie on both sides;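 further: slope of fluorescence ratio to pre-addition baseline per second over 15 to 24 s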
Sequence of Alpha-2C adrenergic receptor (Homo sapiens) (P18825 whole entry, looked up): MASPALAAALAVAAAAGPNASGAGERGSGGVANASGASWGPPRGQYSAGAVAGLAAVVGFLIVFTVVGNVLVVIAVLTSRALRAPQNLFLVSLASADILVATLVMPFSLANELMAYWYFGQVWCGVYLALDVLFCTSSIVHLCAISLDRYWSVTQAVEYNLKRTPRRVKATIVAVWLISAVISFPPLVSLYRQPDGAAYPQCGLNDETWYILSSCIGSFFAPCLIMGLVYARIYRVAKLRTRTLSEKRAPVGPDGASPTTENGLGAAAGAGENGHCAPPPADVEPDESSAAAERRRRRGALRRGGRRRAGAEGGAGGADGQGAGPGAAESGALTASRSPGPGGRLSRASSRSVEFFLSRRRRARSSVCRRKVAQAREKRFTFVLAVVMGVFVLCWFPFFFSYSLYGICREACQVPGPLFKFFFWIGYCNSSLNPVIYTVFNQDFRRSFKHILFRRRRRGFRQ

[8] = inhibitors of larval lipid processing in zebrafish, primary screen, whole organism, PED6 fluorescence, gall bladder and intestine (AID 686;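 active means a full or partial loss of lipid-probe fluorescence in the fish gall bladder, intestine or both, judged by eye; inactive means no fluorescence loss, or compound toxic to the fish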;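 further: larvae 5 to 7 days old with five fish per well; signal comes from phospholipase A2 cleavage of quenched PED6 carried via bile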); conditions: Zebrafish larvae PED6 lipid processing, fluorescence scoring; screened at 20 µM (by protocol)
Method in brief: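 Incubation: overnight exposure of larvae to compound plus PED6 / Test system: live zebrafish larvae aged 5-7 days, whole organism / Amount: 5 larvae per well / Read-out basis: visual per-well fluorescence inhibition score / Signal: visual fluorescence microscopy scoring of gall bladder, gut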

[9] = loss of swimming-algae plug formation – whole organism, Chlamydomonas reinhardtii, WT vs cilia-less mutant, absorbance, 96-well, primary screen (AID 463189;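 active means inhibition at or above 50% relative to wild type and mutant plate controls; inactive means inhibition below 50%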;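 further: 0% = wild type cc124 cells in DMSO and 100% = ciliumless bld1 mutant cells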); conditions: Chlamydomonas reinhardtii gravitaxis, OD600 absorbance, 2 days; at 10 µM; stronger effect = higher value
[10] = measured here: cell density z-score
[11] = measured here: nuclear c-Myc green intensity z-score
[12] = measured here: nuclear pErk red intensity z-score, stronger effect = higher value

Row | Compound | cell count [1] | inhibition [1] | inhibition [2] | nuclei count [2] [%] | z-score [3, 10] | z-score [3, 11] | z-score [3, 12] | inhibition [4] | fluorescence slope [5] | NADPH fluorescence slope [6] | slope [7] | outcome [8] | inhibition [9]
1 | COc1cccc(C2C(C#N)=C(N)Oc3cc(C)[nH]c(=O)c32)c1OC (configuration not stated) | 508 | -31.3% (inactive) | -89.8% (inactive) | 158 | -0.315 | -0.918 | -0.838 | -2.47% (inactive) | -0.524 (inactive) | -4.3e-05 (inactive) | 0.00584 (inactive) | inactive | 9.96% (inactive)
2 | O=c1c(-c2ccc3c(c2)OCCO3)c(C(F)(F)F)oc2cc(O)cc(O)c12 | 534 | -10.2% (inactive) | -138% (inactive) | 131 | 1.65 | -1.41 | -0.0254 | 1.9e-07% (inactive) | -0.533 (inactive) | -4e-05 (inactive) | 0.00864 (inactive) | inactive | 29.9% (inactive)
3 | CC(C)OC(=O)[C@H]1[C@H](c2ccc(Cl)cc2)[C@@](C#N)(C(N)=O)[C@@H]2C=CC(C(N)=O)=CN21 | 523 | -4.9% (inactive) | -24% (inactive) | 155 | 0.333 | 0.745 | -0.843 | 2.46% (inactive) | -0.335 (inactive) | 1.2e-05 (inactive) | 0.00427 (inactive) | inactive | 6.97% (inactive)
4 | Cn1nnnc1-c1cc(Br)ccc1NC(=O)c1ccccc1 | 397 | -1.8% (inactive) | -2.9% (inactive) | 93.6 | -0.94 | 1.01 | -1.17 | -8.27% (inactive) | -0.39 (inactive) | 7.2e-07 (inactive) | 0.00973 (inactive) | inactive | -4.44% (inactive)
5 | CCN(CC)CCN1C(=O)C(=O)/C(=C(/O)c2ccc(F)cc2)C1c1cccnc1 (configuration not stated) | 488 | -18.4% (inactive) | -35.7% (inactive) | 128 | -0.0126 | -0.441 | 0.45 | -2.47% (inactive) | -0.493 (inactive) | -5.5e-05 (inactive) | 0.00472 (inactive) | inactive | -7.28% (inactive)
6 | CCOC(=O)C(C#N)C(Cc1ccccc1)c1ccco1 (configuration not stated) | 590 | -3% (inactive) | -70.2% (inactive) | 166 | 1.19 | -0.726 | -0.042 | 2.46% (inactive) | -0.488 (inactive) | -0.000162 (inactive) | 0.00534 (inactive) | inactive | 6.44% (inactive)
7 | Cc1ccc2c(c1)[C@@H]1CN(C)CC[C@@H]1N2S(=O)(=O)c1ccc(F)cc1 | 507 | -8.3% (inactive) | -69% (inactive) | 199 | -0.629 | -0.478 | -0.18 | -8.27% (inactive) | -0.324 (inactive) | -2.1e-06 (inactive) | 0.00411 (inactive) | inactive | 10.5% (inactive)
8 | CCOC(=O)CCc1c(C)c(C#N)c2nc3ccccc3n2c1-n1ccnc1C | 583 | -0.8% (inactive) | -125% (inactive) | 138 | -0.341 | 0.0322 | -0.112 | 7.93% (inactive) | -0.457 (inactive) | -3.9e-05 (inactive) | 0.00607 (inactive) | inactive | 21.4% (inactive)
9 | Cc1cc(C)cc(-n2c3nc4ccccc4nc3c3c(=O)n(Cc4ccco4)cnc32)c1 | 319 | -15.5% (inactive) | -94.4% (inactive) | 134 | 0.126 | -0.244 | -0.872 | 3.5% (inactive) | -0.396 (inactive) | -0.000101 (inactive) | 0.0051 (inactive) | inactive | -2.54% (inactive)
10 | O=C1OC2CCC1(c1ccccc1)C2 (configuration not stated) | 573 | -7% (inactive) | 40.2% (inactive) | 137 | -1.09 | 0.357 | 0.719 | -5.89% (inactive) | -0.524 (inactive) | -7.2e-05 (inactive) | 0.00472 (inactive) | inactive | -4.76% (inactive)
11 | COc1ccccc1N(O)C1CC(=O)N(c2ccc(F)cc2)C1=O (configuration not stated) | 304 | -7.6% (inactive) | -18.5% (inactive) | 92 | -1.81 | 1.54 | 0.452 | 13.4% (inactive) | -0.46 (inactive) | -0.000168 (inactive) | 0.00806 (inactive) | inactive | -1.02% (inactive)
12 | Clc1ccccc1-c1nnc2sc(-c3ccco3)nn12 | 568 | -10.6% (inactive) | 37.2% (inactive) | 88.5 | -0.391 | -0.433 | 1.6 | 4.72% (inactive) | -0.43 (inactive) | -4.6e-05 (inactive) | 0.00572 (inactive) | inactive | 85.1% (active)
13 | CN(C)C/C(Cl)=C(\Cl)c1ccccc1 | 584 | -0.1% (inactive) | -20.3% (inactive) | 159 | -1.42 | -0.391 | 0.439 | 4.25% (inactive) | -0.53 (inactive) | -6.5e-05 (inactive) | 0.00503 (inactive) | inactive | 10.7% (inactive)
14 | Cc1cc(OCCN2CCOCC2)nc2ccccc12 | 358 | -29.5% (inactive) | -231% (inactive) | 135 | 0.234 | -1.97 | -1.2 | -10.5% (inactive) | -0.431 (inactive) | -9.4e-05 (inactive) | 0.00613 (inactive) | inactive | 22.7% (inactive)
